Laboratory results reported in ChEMBL document CHEMBL1799916, “Novel 3,5-bis(bromohydroxybenzylidene)piperidin-4-ones as coactivator-associated arginine methyltransferase 1 inhibitors: enzyme selectivity and cellular activity” (J Med Chem, 2011).
The source made the active and inactive calls. The calls are words filed in the database; no cut-off is given here.

Assays:
[1] = biological target: T1, Histone-lysine N-methyltransferase SUV39H1 (Homo sapiens) (UniProt O43463); assay: Inhibition of Suv39H1-mediated methylation of histone H3 at 100 uM after 90 mins by scintillation counting in presence of S-adenosyl-l-[methyl-3H]methionine
T1 sequence (whole entry): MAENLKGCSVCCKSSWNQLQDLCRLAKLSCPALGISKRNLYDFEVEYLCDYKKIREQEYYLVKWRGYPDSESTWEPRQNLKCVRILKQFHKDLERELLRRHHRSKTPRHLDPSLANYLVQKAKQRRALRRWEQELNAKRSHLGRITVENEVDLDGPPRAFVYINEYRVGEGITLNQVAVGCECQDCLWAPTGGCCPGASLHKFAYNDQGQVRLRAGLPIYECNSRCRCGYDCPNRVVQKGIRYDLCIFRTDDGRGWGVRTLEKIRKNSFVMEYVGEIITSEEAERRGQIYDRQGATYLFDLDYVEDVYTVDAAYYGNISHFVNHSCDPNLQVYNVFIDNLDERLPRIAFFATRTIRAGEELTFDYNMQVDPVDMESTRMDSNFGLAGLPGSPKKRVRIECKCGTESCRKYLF

[2] = biological target: T2, Histone-arginine methyltransferase CARM1 (Homo sapiens) (UniProt Q86X55); assay: Inhibition of CARM1-mediated prostate specific antigen promoter activity in human LNCAP cells at 30 uM after 48 hrs by luciferase reporter gene assay; type: cell-based
T2 sequence (whole entry): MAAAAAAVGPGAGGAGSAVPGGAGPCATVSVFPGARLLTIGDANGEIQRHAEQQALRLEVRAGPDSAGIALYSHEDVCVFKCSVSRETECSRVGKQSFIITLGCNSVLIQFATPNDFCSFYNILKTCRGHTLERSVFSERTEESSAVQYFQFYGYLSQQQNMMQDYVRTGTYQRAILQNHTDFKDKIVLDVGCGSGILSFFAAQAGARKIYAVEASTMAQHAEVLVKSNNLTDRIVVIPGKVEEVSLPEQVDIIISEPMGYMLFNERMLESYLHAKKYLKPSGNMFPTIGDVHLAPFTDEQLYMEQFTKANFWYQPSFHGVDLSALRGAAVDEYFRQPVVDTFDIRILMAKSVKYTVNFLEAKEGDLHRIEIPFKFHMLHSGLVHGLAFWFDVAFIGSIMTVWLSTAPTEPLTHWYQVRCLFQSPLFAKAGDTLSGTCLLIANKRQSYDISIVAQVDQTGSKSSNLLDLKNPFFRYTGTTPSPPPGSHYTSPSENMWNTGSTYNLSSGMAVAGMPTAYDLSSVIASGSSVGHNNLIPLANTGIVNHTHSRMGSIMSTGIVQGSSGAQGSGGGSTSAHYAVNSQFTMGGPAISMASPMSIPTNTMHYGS
Outline: (§1)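 LNCaP grown in phenol-red-free RPMI1640 with 10% charcoal-stripped FCS, lipofected with 300 ng PSA(ARE)-LUC and 2 ng CMV-Renilla internal control. After 12 h, 20 nM DHT added to induce PSA-firefly, together with increasing compound concentrations. Cells harvested 42–44 h later; 5/6 used for dual luciferase read-out (firefly relative to Renilla). Mean ± SD from triplicate assays.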

[3] = tested on: LNCaP; assay: Cytotoxicity against human LNCAP cells assessed as ATP level at 30 uM after 44 hrs by CellTiter-Glo luminescent assay; type: cell-based
Outline: (§2)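 LNCaP in phenol-red-free RPMI1640 with 10% charcoal-stripped FCS, seeded ~20 h before transfection with PSA(ARE)-LUC plus CMV-Renilla. 12 h after transfection, treated with 20 nM DHT and compound. Harvested after 42–44 h; 1/6 of the cells assayed for ATP by CellTiter-Glo luminescence.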

[4] = biological target: Histone-lysine N-methyltransferase, H3 lysine-79 specific (Homo sapiens) (UniProt Q8TEK3); assay: Inhibition of DOTL1-mediated methylation of nucleosome at 100 uM after 90 mins by scintillation counting in presence of S-adenosyl-l-[methyl-3H]methionine
Outline: (§3)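 Compound at 100 μM with 0.1–0.2 μM recombinant enzyme and 0.5–1.5 μM substrate in PBS pH 7.4 containing [³H]AdoMet. Incubated 30 °C for 90 min, then SDS-PAGE, PVDF transfer and overnight film fluorography. Ponceau-stained substrate bands cut out and dpm counted by liquid scintillation.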

[5] = biological target: Protein arginine N-methyltransferase 5 (Homo sapiens) (UniProt O14744); assay: Inhibition of PRMT5-mediated methylation of histone H4 at 100 uM after 90 mins by scintillation counting in presence of S-adenosyl-l-[methyl-3H]methionine
Outline: as §3

[6] = biological target: Protein arginine N-methyltransferase 3 (Homo sapiens) (UniProt O60678); assay: Inhibition of PRMT3-mediated methylation of NPL3 at 100 uM after 90 mins by scintillation counting in presence of S-adenosyl-l-[methyl-3H]methionine
Outline: as §3

[7] = biological target: T2, Histone-arginine methyltransferase CARM1 (Homo sapiens); assay: Inhibition of CARM1-mediated prostate specific antigen promoter activity in human LNCAP cells after 48 hrs by luciferase reporter gene assay; type: cell-based
Outline: as §1

[8] = biological target: Protein arginine N-methyltransferase 3 (Homo sapiens) (UniProt O60678); assay: Inhibition of PRMT3-mediated methylation of ribosome protein rpS223 at 100 uM after 90 mins by scintillation counting in presence of S-adenosyl-l-[methyl-3H]methionine
Outline: as §3

[9] = tested on: LNCaP; assay: Cytotoxicity against human LNCAP cells assessed as ATP level at 8 to 10 uM after 44 hrs by CellTiter-Glo luminescent assay; type: cell-based
Outline: as §2

[10] = biological target: T2, Histone-arginine methyltransferase CARM1 (Homo sapiens); assay: Inhibition of CARM1 expressed in tetracycline-induced human HEK293 cells coexpressing flag-tagged PABP1 assessed as inhibition of PABP1 methylation at 1 to 5 uM by SDS-PAGE analysis; type: cell-based
Outline: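 HEK293 line carrying tetracycline-controlled TetR with inducible Flag-tagged PABP1. Tetracycline added in the presence of compound to induce Flag-PABP1, which is resolved from endogenous PABP1 by its slower SDS-PAGE migration. Methylation detected with a methyl-specific PABP1 antibody.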

Chain of Protein arginine N-methyltransferase 3 (Homo sapiens) (O60678 2-531 limits assumed): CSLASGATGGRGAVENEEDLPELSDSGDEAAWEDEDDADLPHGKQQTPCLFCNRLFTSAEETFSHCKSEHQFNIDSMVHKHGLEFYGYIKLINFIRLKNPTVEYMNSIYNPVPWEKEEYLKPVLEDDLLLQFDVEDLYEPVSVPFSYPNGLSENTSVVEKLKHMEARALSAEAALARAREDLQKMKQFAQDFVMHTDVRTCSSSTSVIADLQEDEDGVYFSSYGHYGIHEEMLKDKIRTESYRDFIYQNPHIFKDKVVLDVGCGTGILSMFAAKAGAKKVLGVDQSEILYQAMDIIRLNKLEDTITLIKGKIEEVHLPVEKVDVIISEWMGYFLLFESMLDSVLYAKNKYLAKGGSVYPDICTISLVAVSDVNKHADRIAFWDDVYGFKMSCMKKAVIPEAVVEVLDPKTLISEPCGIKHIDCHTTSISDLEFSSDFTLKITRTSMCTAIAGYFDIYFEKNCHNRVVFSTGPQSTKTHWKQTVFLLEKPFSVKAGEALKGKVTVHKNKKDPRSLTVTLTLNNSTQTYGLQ
Chain of Histone-lysine N-methyltransferase, H3 lysine-79 specific (Homo sapiens) (Q8TEK3 whole entry, looked up): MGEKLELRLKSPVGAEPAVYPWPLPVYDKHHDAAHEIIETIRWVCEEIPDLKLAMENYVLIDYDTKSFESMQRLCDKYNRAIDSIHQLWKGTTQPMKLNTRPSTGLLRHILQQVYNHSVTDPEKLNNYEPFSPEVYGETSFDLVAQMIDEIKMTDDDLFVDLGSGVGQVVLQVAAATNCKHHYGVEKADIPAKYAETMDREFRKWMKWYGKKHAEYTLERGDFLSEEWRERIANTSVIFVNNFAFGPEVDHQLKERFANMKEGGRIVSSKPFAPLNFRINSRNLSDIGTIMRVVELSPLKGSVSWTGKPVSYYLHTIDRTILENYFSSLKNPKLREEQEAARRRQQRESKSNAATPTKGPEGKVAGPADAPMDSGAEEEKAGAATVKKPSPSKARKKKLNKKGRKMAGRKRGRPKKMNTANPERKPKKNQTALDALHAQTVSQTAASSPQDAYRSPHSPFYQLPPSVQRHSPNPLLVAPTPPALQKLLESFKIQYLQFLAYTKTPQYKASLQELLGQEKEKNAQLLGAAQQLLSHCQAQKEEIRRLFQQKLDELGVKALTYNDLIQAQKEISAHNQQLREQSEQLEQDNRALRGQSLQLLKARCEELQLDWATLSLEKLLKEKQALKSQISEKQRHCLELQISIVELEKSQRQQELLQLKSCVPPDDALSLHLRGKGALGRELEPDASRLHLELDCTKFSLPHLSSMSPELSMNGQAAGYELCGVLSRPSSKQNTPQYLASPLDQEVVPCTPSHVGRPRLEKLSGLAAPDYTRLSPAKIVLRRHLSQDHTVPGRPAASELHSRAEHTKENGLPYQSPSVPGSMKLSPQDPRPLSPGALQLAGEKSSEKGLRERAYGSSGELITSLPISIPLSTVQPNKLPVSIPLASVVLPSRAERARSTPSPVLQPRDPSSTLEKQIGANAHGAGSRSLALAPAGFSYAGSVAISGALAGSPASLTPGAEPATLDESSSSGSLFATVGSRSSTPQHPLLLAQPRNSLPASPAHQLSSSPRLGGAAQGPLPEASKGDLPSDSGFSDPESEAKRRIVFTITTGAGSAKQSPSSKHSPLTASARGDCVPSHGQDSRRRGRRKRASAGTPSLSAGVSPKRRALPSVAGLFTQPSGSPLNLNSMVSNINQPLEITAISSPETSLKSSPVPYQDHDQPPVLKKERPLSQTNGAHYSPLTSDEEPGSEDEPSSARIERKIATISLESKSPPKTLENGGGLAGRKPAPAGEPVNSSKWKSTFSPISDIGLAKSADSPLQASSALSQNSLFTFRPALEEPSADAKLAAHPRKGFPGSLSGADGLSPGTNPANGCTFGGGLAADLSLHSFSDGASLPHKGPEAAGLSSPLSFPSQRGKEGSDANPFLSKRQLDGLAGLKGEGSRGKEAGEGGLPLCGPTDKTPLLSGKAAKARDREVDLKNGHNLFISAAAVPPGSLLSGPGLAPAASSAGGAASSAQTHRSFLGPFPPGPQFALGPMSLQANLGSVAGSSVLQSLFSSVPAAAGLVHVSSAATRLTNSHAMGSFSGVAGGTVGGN
Chain of Protein arginine N-methyltransferase 5 (Homo sapiens) (O14744 whole entry): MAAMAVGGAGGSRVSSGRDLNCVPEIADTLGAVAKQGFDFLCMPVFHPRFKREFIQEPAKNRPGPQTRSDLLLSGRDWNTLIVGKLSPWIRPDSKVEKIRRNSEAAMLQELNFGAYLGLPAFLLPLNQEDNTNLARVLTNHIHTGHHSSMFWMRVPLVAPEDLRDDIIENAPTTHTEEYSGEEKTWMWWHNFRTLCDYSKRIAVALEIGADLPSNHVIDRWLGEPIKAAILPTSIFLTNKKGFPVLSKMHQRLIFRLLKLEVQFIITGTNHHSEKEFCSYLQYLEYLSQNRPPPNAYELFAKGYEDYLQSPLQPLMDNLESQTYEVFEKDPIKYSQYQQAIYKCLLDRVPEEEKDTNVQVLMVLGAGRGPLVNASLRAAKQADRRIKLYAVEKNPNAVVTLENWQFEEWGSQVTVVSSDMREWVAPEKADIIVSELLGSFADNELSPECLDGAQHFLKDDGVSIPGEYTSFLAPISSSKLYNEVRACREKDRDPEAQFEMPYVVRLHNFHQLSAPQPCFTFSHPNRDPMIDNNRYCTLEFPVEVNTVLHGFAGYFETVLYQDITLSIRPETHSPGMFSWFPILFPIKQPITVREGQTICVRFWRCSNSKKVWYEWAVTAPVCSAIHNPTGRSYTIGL

Row | inhibition [1] | inhibition [2] | inhibition [4] | inhibition [5] | inhibition [6] | inhibition [7] | inhibition [8] | inhibition [10] | SMILES | Activity [3] | Activity [9]
1 | inactive | Active | inactive | Active |  |  |  |  | O=C1/C(=C/c2ccc(O)c(Br)c2)CN(CC(=O)c2ccccc2)C/C1=C\c1ccc(O)c(Br)c1 | Non-toxic | 
2 | inactive |  | inactive | Active | Active | Dose-dependent effect | Active |  | O=C1/C(=C/c2ccc(O)c(Br)c2)CN(Cc2cccc(Cl)c2)C/C1=C\c1ccc(O)c(Br)c1 |  | 
3 | inactive |  | inactive |  | Active | Dose-dependent effect | Active | Active | O=C1/C(=C/c2ccc(O)c(Br)c2)CN(Cc2ccccc2)C/C1=C\c1ccc(O)c(Br)c1 |  | Non-toxic
